{"source": "ChEMBL document CHEMBL4393723", "about": "“Caffeic acid phenethyl ester (CAPE)-derivatives act as selective inhibitors of acetylcholinesterase” (Eur J Med Chem, 2019)", "key": {"NIH3T3": {"system": "NIH3T3", "test": "Cytotoxicity against mouse NIH/3T3 cells measured after 96 hrs by SRB assay", "type": "cell-based", "details": "for pEC50: Mus musculus, NIH3T3, 96 h; for Activity: mouse, nih3t3, 96 h", "procedure,_shortened": "(§1)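 Cells seeded on day 0 and exposed from 24 h to at least six concentrations (1, 3, 7, 12, 20, 30 µM), with final DMSO/DMF at most 0.5%. After 96 h treatment, fixed in 10% TCA for 24 h at 4 °C and stained about 20 min with 0.4% SRB in 1% acetic acid. Bound dye dissolved in 10 mM Tris base, read at 570 nm. EC50 from 4-parameter Hill fit (top 100, bottom 0), three independent experiments in triplicate.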"}, "MCF7": {"system": "MCF7", "test": "Cytotoxicity against human MCF7 cells measured after 96 hrs by SRB assay", "type": "cell-based", "details": "for pEC50: Homo sapiens, MCF7, 96 h; for Activity: human, mcf7, 96 h", "procedure,_shortened": "as §1"}, "SW-1736": {"system": "SW-1736", "test": "Cytotoxicity against human SW1736 cells measured after 96 hrs by SRB assay", "type": "cell-based", "details": "for pEC50: Homo sapiens, SW-1736, 96 h; for Activity: human, sw-1736, 96 h", "procedure,_shortened": "as §1"}, "HT-29": {"system": "HT-29", "test": "Cytotoxicity against human HT-29 cells measured after 96 hrs by SRB assay", "type": "cell-based", "details": "for pEC50: Homo sapiens, HT-29, 96 h; for Activity: human, ht-29, 96 h", "procedure,_shortened": "as §1"}, "A2780": {"system": "A2780", "test": "Cytotoxicity against human A2780 cells measured after 96 hrs by SRB assay", "type": "cell-based", "details": "for pEC50: Homo sapiens, A2780, 96 h; for Activity: human, a2780, 96 h", "procedure,_shortened": "as §1"}, "FaDu": {"system": "FaDu", "test": "Cytotoxicity against human FADU cells measured after 96 hrs by SRB assay", "type": "cell-based", "details": "for pEC50: Homo sapiens, FaDu; for Activity: human, fadu", "procedure,_shortened": "as §1"}, "[1]": {"test": "Solubility of the compound", "type": "physicochemical"}, "Acetylcholinesterase [2]": {"molecular_target": "T1, Acetylcholinesterase (Electrophorus electricus, UniProt O42275)", "T1 sequence (O42275 whole entry)": "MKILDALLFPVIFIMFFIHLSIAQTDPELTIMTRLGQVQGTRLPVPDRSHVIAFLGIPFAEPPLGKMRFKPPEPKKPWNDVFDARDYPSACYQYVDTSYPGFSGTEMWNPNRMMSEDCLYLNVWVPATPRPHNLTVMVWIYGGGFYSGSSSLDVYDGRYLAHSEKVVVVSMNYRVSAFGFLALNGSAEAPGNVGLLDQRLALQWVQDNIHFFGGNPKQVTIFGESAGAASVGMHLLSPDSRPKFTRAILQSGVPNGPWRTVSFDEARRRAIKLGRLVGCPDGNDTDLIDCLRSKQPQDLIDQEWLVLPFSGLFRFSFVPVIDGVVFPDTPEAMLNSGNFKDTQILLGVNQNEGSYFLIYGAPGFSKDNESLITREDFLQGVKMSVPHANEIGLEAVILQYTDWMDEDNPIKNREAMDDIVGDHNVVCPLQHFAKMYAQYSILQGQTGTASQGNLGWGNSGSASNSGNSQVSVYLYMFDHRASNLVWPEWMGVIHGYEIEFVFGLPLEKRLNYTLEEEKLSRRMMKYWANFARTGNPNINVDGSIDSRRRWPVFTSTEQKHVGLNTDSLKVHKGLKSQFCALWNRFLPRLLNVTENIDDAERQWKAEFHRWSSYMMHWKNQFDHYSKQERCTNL", "test": "Mixed inhibition of electric eel AChE using acetylcholine iodide as substrate preincubated for 20 mins followed by substrate addition and measured every minute for 30 mins by Lineweaver-Burk plot analysis"}, "Acetylcholinesterase [3]": {"molecular_target": "T1, Acetylcholinesterase", "test": "Mixed inhibition of electric eel AChE using butyrylcholine iodide as substrate preincubated for 20 mins followed by substrate addition and measured every minute for 30 mins Dixon/Cornish-Bowden plot analysis"}}, "note": "pEC50, pKi: −log10 of the molar value."}
{"compound": "COc1ccc(/C=C/C(=O)OCCc2ccccc2)cc1OC", "values": [{"measurement": "pEC50", "setting": "NIH3T3", "value": 4.75}, {"measurement": "pEC50", "setting": "MCF7", "value": 4.79}, {"measurement": "pEC50", "setting": "SW-1736", "value": 4.78}, {"measurement": "pEC50", "setting": "HT-29", "value": 4.78}, {"measurement": "pEC50", "setting": "A2780", "value": 4.77}, {"measurement": "pEC50", "setting": "FaDu", "value": 4.76}]}
{"compound": "O=C(/C=C/c1ccc(OCc2ccccc2)c(OCc2ccccc2)c1)OCCc1ccc(OC(=O)/C=C/c2ccc(OCc3ccccc3)c(OCc3ccccc3)c2)cc1", "values": [{"measurement": "solubility", "setting": "[1]", "value": "Insoluble"}]}
{"compound": "O=C(/C=C/c1ccc(OCc2ccccc2)c(OCc2ccccc2)c1)OCCc1ccccc1O", "values": [{"measurement": "pKi", "setting": "Acetylcholinesterase [2]", "value": 5.07}, {"measurement": "pKi", "setting": "Acetylcholinesterase [3]", "value": 4.92}]}
{"compound": "O=C(/C=C/c1ccc(OCc2ccccc2)c(OCc2ccccc2)c1)OCCc1cccc(OC(=O)/C=C/c2ccc(OCc3ccccc3)c(OCc3ccccc3)c2)c1", "values": [{"measurement": "solubility", "setting": "[1]", "value": "Insoluble"}]}
{"compound": "COc1cc(/C=C/C(=O)OCCc2ccccc2)cc(OC)c1OCCc1ccccc1", "values": [{"measurement": "pKi", "setting": "Acetylcholinesterase [2]", "value": 5.71}, {"measurement": "Activity", "setting": "NIH3T3", "value": "Non-Toxic"}, {"measurement": "Activity", "setting": "MCF7", "value": "Non-Toxic"}, {"measurement": "Activity", "setting": "SW-1736", "value": "Non-Toxic"}, {"measurement": "Activity", "setting": "HT-29", "value": "Non-Toxic"}, {"measurement": "Activity", "setting": "A2780", "value": "Non-Toxic"}, {"measurement": "Activity", "setting": "FaDu", "value": "Non-Toxic"}, {"measurement": "pKi", "setting": "Acetylcholinesterase [3]", "value": 5.61}]}
{"compound": "O=C(/C=C/c1ccc(OCc2ccccc2)c(OCc2ccccc2)c1)OCCc1ccccc1OC(=O)/C=C/c1ccc(OCc2ccccc2)c(OCc2ccccc2)c1", "values": [{"measurement": "solubility", "setting": "[1]", "value": "Insoluble"}]}
{"compound": "O=C(/C=C/c1ccc(OCc2ccccc2)c(OCc2ccccc2)c1)OCCc1ccc(OC(=O)/C=C/c2ccc(OCc3ccccc3)c(OCc3ccccc3)c2)c(OC(=O)/C=C/c2ccc(OCc3ccccc3)c(OCc3ccccc3)c2)c1", "values": [{"measurement": "pKi", "setting": "Acetylcholinesterase [2]", "value": 6.14}, {"measurement": "Activity", "setting": "NIH3T3", "value": "Non-Toxic"}, {"measurement": "Activity", "setting": "MCF7", "value": "Non-Toxic"}, {"measurement": "Activity", "setting": "SW-1736", "value": "Non-Toxic"}, {"measurement": "Activity", "setting": "HT-29", "value": "Non-Toxic"}, {"measurement": "Activity", "setting": "A2780", "value": "Non-Toxic"}, {"measurement": "Activity", "setting": "FaDu", "value": "Non-Toxic"}, {"measurement": "pKi", "setting": "Acetylcholinesterase [3]", "value": 5.74}]}
{"compound": "O=C(/C=C/c1cccc(Cl)c1)OCCc1ccccc1", "values": [{"measurement": "pKi", "setting": "Acetylcholinesterase [2]", "value": 4.85}, {"measurement": "pKi", "setting": "Acetylcholinesterase [3]", "value": 4.25}]}
{"compound": "COc1ccc(/C=C/C(=O)OCCc2ccccc2)c(OC)c1", "values": [{"measurement": "pKi", "setting": "Acetylcholinesterase [2]", "value": 4.92}, {"measurement": "pKi", "setting": "Acetylcholinesterase [3]", "value": 4.46}]}
{"compound": "O=C(/C=C/c1cccc(Br)c1)OCCc1ccccc1", "values": [{"measurement": "pKi", "setting": "Acetylcholinesterase [2]", "value": 5.05}, {"measurement": "pKi", "setting": "Acetylcholinesterase [3]", "value": 4.51}]}
{"compound": "O=C(/C=C/c1ccc(O)c(O)c1)OCCc1ccccc1", "note": "[CAFFEIC ACID PHENETHYL ESTER]", "values": [{"measurement": "pEC50", "setting": "NIH3T3", "value": 4.67}, {"measurement": "pEC50", "setting": "MCF7", "value": 4.92}, {"measurement": "pEC50", "setting": "SW-1736", "value": 5.33}, {"measurement": "pEC50", "setting": "HT-29", "value": "< 4.52"}, {"measurement": "pEC50", "setting": "A2780", "value": 5.46}, {"measurement": "pEC50", "setting": "FaDu", "value": 4.92}]}
